Bioassay records deposited in PubChem BioAssay by Broad Institute.
PDI inh = inhibitors of human protein disulfide isomerase. P07237. PDI insulin aggregation turbidity, A650, 90 min. inhibition, % at 10 µM. 0.052% of 350,000 active. AID 588391;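 active means mean inhibition across replicates of 30% or more, whatever share of single replicates reach that level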
rRNA inh HTS = inhibits bacterial ribosomal RNA function over humanized ribosomes; E. coli WT GFP vs humanized-ribosome RFP mutants, fluorescence, 24 h; active compounds read low; DMSO median 0, no signal -100; GFP signal change (wild-type ribosome), % (test concentration not listed); 1.6% of 350,000 active; AID 720706;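 active means significant combined selectivity score with lowered wild-type GFP, culture density cut under 30%, mutant RFP and density less affected; inactive means any of these conditions unmet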
PvdQ inh = blocks Pseudomonas aeruginosa PvdQ acylase activity | purified PvdQ acylase, fluorescence plate reader | inhibition, % at 10 µM | 0.063% of 340,000 active; in the data active means inhibition above about 30%, passing the limit was not always enough
Env fusion inh = inhibitors of HIV Env-mediated cell fusion; HeLa-JRFL Env/CEM21 cell fusion, luciferase; AID 651610; 1.1% of 360,000 active; inhibition, % at 12.3 µM;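 active means mean replicate inhibition score of at least 50 and every replicate individually at or above 50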
ERp5 block = inhibitors of human ERp5; Q15084; ERp5 insulin aggregation, absorbance 650 nm, 90 min; inhibition, % at 9.99 µM; 0.05% of 350,000 active; AID 651711;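 active means mean replicate inhibition above about 25%, with every replicate also reaching it, limit read from the data, passing the limit was not always enough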
Target sequence (Q15084 whole entry, looked up): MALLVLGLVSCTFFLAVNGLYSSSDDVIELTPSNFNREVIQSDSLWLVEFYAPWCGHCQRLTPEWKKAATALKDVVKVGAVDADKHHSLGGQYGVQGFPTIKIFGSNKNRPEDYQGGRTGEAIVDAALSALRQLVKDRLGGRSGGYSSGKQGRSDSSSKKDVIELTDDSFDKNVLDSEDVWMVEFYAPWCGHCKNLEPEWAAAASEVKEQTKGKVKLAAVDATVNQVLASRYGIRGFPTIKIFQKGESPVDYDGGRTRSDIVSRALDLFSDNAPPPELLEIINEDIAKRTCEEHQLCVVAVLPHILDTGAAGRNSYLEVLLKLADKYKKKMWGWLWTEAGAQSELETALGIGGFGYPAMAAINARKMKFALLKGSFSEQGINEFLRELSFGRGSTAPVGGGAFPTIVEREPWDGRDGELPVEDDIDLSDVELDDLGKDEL
FN deposit inh = fibronectin deposition inhibition | AH1F fibroblasts, Alexa488-fibronectin deposition fluorescence, overnight | 0.086% of 350,000 active | inhibition, % at 12.6 µM | AID 743247;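 active means mean inhibition across replicates of 30% or more, regardless of how many single replicates reach that level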
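Schedule: 1 h cell adhesion before compound, then overnight fibronectin incubation; test system: AH1F fibroblast monolayer depositing Alexa488-labelled fibronectin into matrix; quantity: 10000 AH1F cells per well; probe or stimulus: fluorescent fibronectin at 24 nM final; signal: fluorescence, ex 485 nm, em 525 nm; evaluation: percent inhibition as loss of matrix-bound fibronectin fluorescence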
Hits are given with their value; n = inactive; x = not tested or not shown; [ ] = dose if it differs, or a comment. Most compounds without a hit are left out; they make up all but 2.2% or so of the library.

SMILES | PDI inh | rRNA inh HTS | PvdQ inh | Env fusion inh | ERp5 block | FN deposit inh
C[C@@H]1CN([C@H](C)CO)S(=O)(=O)c2ccc(C#CCN(C)C)cc2O[C@@H]1CN(C)CC1CC1 | x | n | x | n | n | n
COc1cc(NC(=O)CSc2nnc(-c3cc(C)on3)o2)cc(OC)c1 | n | n | n | n | n | n
O=C(c1cnn(C(=O)c2ccco2)c1)c1cc(Cl)cc(Cl)c1O | n | -25 | n | x | n | x
COc1ccc(OCCn2c(N)nc3ccccc32)cc1 | n | n | n | n | n | n
COc1cccc(S(=O)(=O)N(C)C[C@H]2Oc3cc(C#CCN(C)C)ccc3S(=O)(=O)N([C@H](C)CO)C[C@@H]2C)c1 | x | n | x | n | n | x
CCCNC(=O)N1CC2(CN(C(=O)CCC)C2)c2c(n(C)c3cc(OC)ccc23)[C@H]1CO | x | n | x | x | x | x
COc1cccc(NC(=O)Nc2cccn(Cc3ccc(C)cc3)c2=O)c1 | n | -29 | n | n | n | n
O=C1CC(C(=O)N(CC2CCCO2)C(C(=O)NC2CCCCC2)c2ccncc2)CS1 (configuration not stated) | n | x | n | 77.6 | x | n
O=C(C[C@H]1CC[C@H]2[C@@H](COC[C@H](O)CN2Cc2ccc(Cl)cc2)O1)NCc1ccccc1Cl | x | n | x | x | n | n
Cc1noc(C)c1NC(=O)N(C)C[C@H]1Oc2ccc(NS(=O)(=O)c3ccc(Cl)cc3)cc2C(=O)N([C@@H](C)CO)C[C@H]1C | x | n | x | n | n | x
COc1ccc(NS(=O)(=O)c2ccc3c(c2)OCCO3)cc1OC | n | n | n | 93 | n | n
CCCNC(=O)N1C[C@H](O)COC[C@@H]2O[C@H](CC(=O)NCc3ccncn3)CC[C@H]21 | x | n | x | n | n | n
CC(C)(C)C1CCC(OCC(O)CN2CCN(c3ccccn3)CC2)CC1 (configuration not stated) | n | -35 | n | n | n | n
C/C(=N\Nc1nc(C)cc(C)n1)c1ccc(N2CCOCC2)cc1 | n | n | n | n | n | n
C[C@H](CO)N1C[C@H](C)[C@@H](CN(C)Cc2ccncc2)Oc2ccc(NS(C)(=O)=O)cc2C1=O | x | n | x | n | n | x
CC[C@]1(C(=O)OC)[C@H]2C(=O)N(Cc3ccccc3)C(=O)[C@H]2[C@H]2CN=C(SCC3CC3)N21 | n | n | n | 81 | n | n
Cc1noc(C)c1NC(=O)Nc1ccc2c(c1)C(=O)N([C@H](C)CO)C[C@H](C)[C@@H](CN(C)Cc1ccccc1)OCCCC[C@H](C)O2 | x | n | x | n | n | n
CC1=NN(c2ccccc2)C(=O)C1C=Nc1ccccc1O (configuration not stated) | n | -19 | n | n | n | n
CN1C(C(=O)c2ccccc2)=C(N)c2ccccc2S1(=O)=O | n | -23 | n | n | n | n
NC(=O)c1ccc(NC(=O)COC(=O)c2cc([N+](=O)[O-])ccc2N2CCOCC2)cc1 | n | n | n | n | n | x
C[C@H](CO)N1C[C@H](C)[C@@H](CN(C)C(=O)c2ccncc2)OCCCC[C@H](C)Oc2ccc(NS(=O)(=O)c3cn(C)cn3)cc2C1=O | x | n | x | n | n | x
COC(=O)[C@]1(C)N[C@H](CN(C)S(=O)(=O)c2ccc(C)cc2)[C@@H]2C(=O)N(C)C(=O)[C@@H]21 | n | n | n | n | n | n
CCCN(C)C[C@@H]1Oc2cc(-c3cccc(C#N)c3)ccc2S(=O)(=O)N([C@H](C)CO)C[C@@H]1C | x | n | x | n | n | n
CNC(=O)C[C@H]1CC[C@H]2[C@@H](COc3ccc(NC(=O)C4CC4)cc3C(=O)N2C)O1 | x | n | x | n | x | n
O=C(C[C@H]1C[C@H]2c3cc(NS(=O)(=O)c4ccc(F)cc4)ccc3O[C@H]2[C@H](CO)O1)NC1CCCCC1 | x | n | x | n | n | x
SMILES | PDI inh | rRNA inh HTS | PvdQ inh | Env fusion inh | ERp5 block | FN deposit inh
Cc1ccc(NS(=O)(=O)c2cc(C(=O)NCCSC3CCCCC3)ccc2C)cc1 | n | x | n | 55.3 | x | n
Cc1cccc[n+]1CCCCCCCCCC[n+]1ccccc1C | n | n | n | n | n | n
COc1ccc(-n2nc(C#N)c(Cl)cc2=O)cc1 | n | -43 | n | n | n | n
CO[C@@H]1CN(C)C(=O)c2ccc(NC(=O)C3CC3)cc2OC[C@@H](C)N(CC2CCOCC2)C[C@@H]1C | x | n | x | n | x | n
CCN(CCNC(=O)C1CCN(Cc2nc(-c3cccc(Cl)c3)oc2C)CC1)c1ccccc1 | n | x | n | 55 | x | n
Cc1ccccc1-c1nc(CN2CCC(C(=O)NCCC3=CCCCC3)CC2)c(C)o1 | n | x | n | 73 | x | n
CCCCCCCCCC[n+]1cccc2c3ccccc3ccc21 | n | n | n | 58.9 | n | n
O=C1Nc2ccccc2/C1=N/N=C/c1cccc(O)c1 | n | n | n | n | n | n
Nc1cc2ccncc2c2ccccc12 | n | n | n | 62 | n | n
CO[C@@H]1CN(C)C(=O)c2ccc(NC(=O)C3CCOCC3)cc2OC[C@H](C)NC[C@@H]1C | x | n | x | n | n | n
Cc1ccccc1-c1ccc([C@H]2[C@@H](CO)N3C(=O)CN(C(=O)Nc4ccc(F)cc4)C[C@@H]23)cc1 | x | n | x | x | n | x
COc1ccc(CN(C)C[C@H]2Oc3ccc(NC(=O)CCC(F)(F)F)cc3CC(=O)N([C@H](C)CO)C[C@@H]2C)cc1 | x | n | x | n | n | x
COc1ccccc1OCCC(=O)OCC(=O)c1c(N)n(C)c(=O)n(C)c1=O | n | n | 32 | n | n | n
Oc1cccc(C=NN=C2c3ccccc3-c3ccccc32)c1 | n | -33.9 | n | n | n | n
O=c1oc(-c2ccccc2NS(=O)(=O)c2ccc(F)cc2)nc2ccccc12 | n | -32.2 | n | n | n | n
COc1cccc(-c2cc(C(=O)N3CCc4ccccc4C3)no2)c1 | n | x | n | n | x | n
COc1ccc(S(=O)(=O)NCC(c2ccc(F)cc2)N2CCOCC2)cc1Br (configuration not stated) | 30.5 | n | n | n | n | n
COc1ccc(NC(=O)Nc2ccc3c(c2)C(=O)N([C@H](C)CO)C[C@@H](C)[C@H](CN(C)Cc2ccc(C(F)(F)F)cc2)OCCCC[C@@H](C)O3)cc1 | x | n | x | 68.4[16.7 µM] | n | n
Oc1ccccc1N=Nc1ccccc1O | n | n | n | n | n | n
O=C(NCCCN1CCOCC1)[C@H]1N[C@H]2c3ccc(C4=CCCCC4)c(=O)n3C[C@H]2[C@@H]1CO | x | n | x | x | n | x
CC(C)NC(=O)Nc1ccc2c(c1)CC(=O)N([C@H](C)CO)C[C@H](C)[C@H](CN(C)S(=O)(=O)c1cccs1)O2 | x | n | x | 60[16.7 µM] | n | n
CC(=O)N1CCN(c2ccc(NC(=O)COc3ccc(Cl)cc3Cl)cc2)CC1 | n | x | n | 52.8 | x | n
